Results: ChEMBL document CHEMBL4689842, “EUbOPEN Chemogenomics Library wave 1” (2021)

How the values were obtained:
Assay type in all cases: toxicity, cell-based
[1] = tested on: U2OS; experiment: Incucyte cell viability with U2OS; settings: human, 10 µM, compound concentration 10 uM; further: filed as whole numbers so only -1 and 0 and 1 occur
[2] = tested on: Fibroblast; experiment: Multiplex assay against human fibroblast
Method in brief: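 Phenotypes for tubulin, mitochondrial mass and membrane permeability are expressed as per cents of healthy-nucleus cells. Cells were stained live at seeding with Hoechst33342, BioTracker Green Microtubule Cytoskeleton Dye, MitoTracker Red and Annexin V Alexa Fluor 680, then imaged after compound addition on a CQ1 microscope at 37°C and 5% CO2. Machine-learning gating in CellPathfinder separated Hoechst high-intensity objects from normal cells, divided normal cells by nuclear state (healthy, pyknosed, fragmented) and divided pyknosed cells into mitotic or apoptotic.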

[3] = tested on: Fibroblast; experiment: Incucyte cell viability with human fibroblast; settings: 10 µM, compound concentration 10 uM; further: filed as whole numbers so only -1 and 0 and 1 occur
[4] = 6 h, replicate number 1, timepoint 6 hours
[5] = 12 h, replicate number 1, timepoint 12 hours
[6] = 18 h, replicate number 1, timepoint 18 hours
[7] = 24 h, replicate number 1, timepoint 24 hours
[8] = 12 h, 1 µM, compound concentration 1 uM, replicate 1
[9] = 12 h, 1 µM, compound concentration 1 uM, replicate 2
[10] = 12 h, 10 µM, compound concentration 10 uM, replicate 1
[11] = 12 h, 10 µM, compound concentration 10 uM, replicate 2
[12] = 24 h, 1 µM, compound concentration 1 uM, replicate 1
[13] = 24 h, 1 µM, compound concentration 1 uM, replicate 2
[14] = 24 h, 10 µM, compound concentration 10 uM, replicate 1
[15] = 24 h, 10 µM, compound concentration 10 uM, replicate 2

SMILES: CC[C@H](Nc1ncnc2[nH]cnc12)c1nc2cccc(F)c2c(=O)n1-c1ccccc1 [IDELALISIB]
- Growth Rate ([1]; 0 h, replicate number 1, timepoint 0 hours): 0
- Growth Rate [1, 4]: 0
- Growth Rate [1, 5]: 1
- Growth Rate ([1]; 12 h, replicate number 2, timepoint 12 hours): 0
- Growth Rate [1, 6]: 0
- Growth Rate [1, 7]: 0
- Population Apoptotic (%) [2, 8]: 91%
- Population Fragmented Nuclei (%) [2, 8]: 26%
- Population Healthy Nuclei (%) [2, 8]: 56%
- Population Hoechst High Intensity Objects (%) [2, 8]: 11%
- Population Membrane Permeable-Phenotype (%) [2, 8]: 12%
- Population Mitochondria Different-Phenotype (%) [2, 8]: 1%
- Population Mitotic Cells (%) [2, 8]: 8%
- Population Normal (%) [2, 8]: 88%
- Population Pyknosed Nuclei (%) [2, 8]: 17%
- Population Tubulin-Different-Phenotype (%) [2, 8]: 20%
- Total Cell Count [2, 8]: 222
- Population Apoptotic (%) [2, 9]: 50%
- Population Fragmented Nuclei (%) [2, 9]: 56%
- Population Healthy Nuclei (%) [2, 9]: 34%
- Population Hoechst High Intensity Objects (%) [2, 9]: 30%
- Population Membrane Permeable-Phenotype (%) [2, 9]: 6%
- Population Mitochondria Different-Phenotype (%) [2, 9]: 26%
- Population Mitotic Cells (%) [2, 9]: 50%
- Population Normal (%) [2, 9]: 69%
- Population Pyknosed Nuclei (%) [2, 9]: 9%
- Population Tubulin-Different-Phenotype (%) [2, 9]: 53%
- Total Cell Count [2, 9]: 63
- Population Apoptotic (%) [2, 10]: 58%
- Population Fragmented Nuclei (%) [2, 10]: 26%
- Population Healthy Nuclei (%) [2, 10]: 59%
- Population Hoechst High Intensity Objects (%) [2, 10]: 10%
- Population Membrane Permeable-Phenotype (%) [2, 10]: 14%
- Population Mitochondria Different-Phenotype (%) [2, 10]: 0%
- Population Mitotic Cells (%) [2, 10]: 41%
- Population Normal (%) [2, 10]: 89%
- Population Pyknosed Nuclei (%) [2, 10]: 13%
- Population Tubulin-Different-Phenotype (%) [2, 10]: 4%
- Total Cell Count [2, 10]: 199
- Population Apoptotic (%) [2, 11]: 50%
- Population Fragmented Nuclei (%) [2, 11]: 58%
- Population Healthy Nuclei (%) [2, 11]: 33%
- Population Hoechst High Intensity Objects (%) [2, 11]: 34%
- Population Membrane Permeable-Phenotype (%) [2, 11]: 18%
- Population Mitochondria Different-Phenotype (%) [2, 11]: 31%
- Population Mitotic Cells (%) [2, 11]: 50%
- Population Normal (%) [2, 11]: 65%
- Population Pyknosed Nuclei (%) [2, 11]: 8%
- Population Tubulin-Different-Phenotype (%) [2, 11]: 25%
- Total Cell Count [2, 11]: 73
- Population Apoptotic (%) [2, 12]: 59%
- Population Fragmented Nuclei (%) [2, 12]: 27%
- Population Healthy Nuclei (%) [2, 12]: 54%
- Population Hoechst High Intensity Objects (%) [2, 12]: 12%
- Population Mitochondria Different-Phenotype (%) [2, 12]: 5%
- Population Mitotic Cells (%) [2, 12]: 40%
- Population Normal (%) [2, 12]: 87%
- Population Pyknosed Nuclei (%) [2, 12]: 17%
- Population Tubulin-Different-Phenotype (%) [2, 12]: 15%
- Total Cell Count [2, 12]: 211
- Population Apoptotic (%) [2, 13]: 40%
- Population Fragmented Nuclei (%) [2, 13]: 56%
- Population Healthy Nuclei (%) [2, 13]: 30%
- Population Hoechst High Intensity Objects (%) [2, 13]: 35%
- Population Membrane Permeable-Phenotype (%) [2, 13]: 0%
- Population Mitochondria Different-Phenotype (%) [2, 13]: 25%
- Population Mitotic Cells (%) [2, 13]: 60%
- Population Normal (%) [2, 13]: 65%
- Population Pyknosed Nuclei (%) [2, 13]: 12%
- Population Tubulin-Different-Phenotype (%) [2, 13]: 33%
- Total Cell Count [2, 13]: 60
- Population Apoptotic (%) [2, 14]: 73%
- Population Fragmented Nuclei (%) [2, 14]: 22%
- Population Healthy Nuclei (%) [2, 14]: 59%
- Population Hoechst High Intensity Objects (%) [2, 14]: 13%
- Population Membrane Permeable-Phenotype (%) [2, 14]: 7%
- Population Mitochondria Different-Phenotype (%) [2, 14]: 0%
- Population Mitotic Cells (%) [2, 14]: 26%
- Population Normal (%) [2, 14]: 86%
- Population Pyknosed Nuclei (%) [2, 14]: 17%
- Population Tubulin-Different-Phenotype (%) [2, 14]: 1%
- Total Cell Count [2, 14]: 221
- Population Apoptotic (%) [2, 15]: 0%
- Population Fragmented Nuclei (%) [2, 15]: 70%
- Population Healthy Nuclei (%) [2, 15]: 25%
- Population Hoechst High Intensity Objects (%) [2, 15]: 22%
- Population Membrane Permeable-Phenotype (%) [2, 15]: 26%
- Population Mitochondria Different-Phenotype (%) [2, 15]: 6%
- Population Mitotic Cells (%) [2, 15]: 100%
- Population Normal (%) [2, 15]: 77%
- Population Pyknosed Nuclei (%) [2, 15]: 5%
- Population Tubulin-Different-Phenotype (%) [2, 15]: 33%
- Total Cell Count [2, 15]: 77
- Growth Rate [3, 4]: 0
- Growth Rate [3, 5]: 0
- Growth Rate [3, 6]: 0
- Growth Rate ([3]; 18 h, replicate number 2, timepoint 18 hours): 1
- Growth Rate [3, 7]: 1
